A short description of data set [1]: folding enthalpy; higher = less favourable; fluorescence melt of hairpins on a sequencing array, two-state fit. The following applies: sodium 0.088 M. The procedure, abridged: (§1)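 With Cy3 and quencher oligos annealed, library hairpins on a sequenced MiSeq flow cell were imaged for Cy3 fluorescence in 50 mM Na-HEPES pH 8.0, 25 mM NaCl, in 2.5 °C steps up to 60 °C. Melting temperature and folding enthalpy were derived from bootstrapped two-state fits of signals normalised to pre-quench Cy3 and to control constructs. Four replicates were combined by inverse variance, with fitted temperatures raised by 9.35 °C to match UV melts.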

Data set [2] can be described thus: melting temperature; fluorescence melt of hairpins on a sequencing array, two-state fit, raised by 9.35 °C to match UV melts. The following applies: sodium 0.088 M. The procedure, abridged:
as §1

As for GAATACGGAAACGTATTC (((((((....))))))), the folding enthalpy in data set [1] is -36.5 kcal/mol. Also, in data set [2], the Tm was 55.7 °C.
Consider GAATAGGGAAACCTATCC (.(((((....))))).), for which the folding enthalpy in data set [1] is -15.5 kcal/mol. Also, in data set [2], the Tm came out at 26.4 °C.
With GAATATCCGAAAGGATTC (((..(((....)))))), the folding enthalpy in data set [1] was -13.4 kcal/mol. Also, the Tm in data set [2] is 28.5 °C.
Regarding GAATCCGAAAGGATGTTC ((((((....)))..))), the folding enthalpy in data set [1] is -13.8 kcal/mol. The Tm in data set [2] came out at 37.3 °C.
Turning to GAATCCGAAAGGATTC ((((((....)))))), the folding enthalpy in data set [1] was -37 kcal/mol. In addition, in data set [2], the Tm is 66.5 °C.
The corresponding values for GAATCCGGAAACGGATCC (.(((((....))))).) are -14.2 kcal/mol and 40.6 °C.
GAATCCGGAAACGGGTTC (((.(((....))).))): the folding enthalpy in data set [1] is -33.5 kcal/mol. The Tm in data set [2] is 52.2 °C.
The corresponding values for GAATCGAAAGATTC (((((....))))) are -27.4 kcal/mol and 50.9 °C.
The corresponding values for GAATCGCGAAAGCGCTTC (((.(((....))).))) are -18.1 kcal/mol and 43.2 °C.
For the sequence GAATCGGGAAACTGGTTC (((.(.(....).).))), in data set [1], the folding enthalpy was -19.8 kcal/mol. Besides, the Tm in data set [2] came to 29.3 °C.
For the sequence GAATCTCCGAAAGGATTC (((..(((....)))))), the folding enthalpy in data set [1] was -13.5 kcal/mol. Besides, the Tm in data set [2] was 28.7 °C.
The corresponding values for GAATCTGGAAACAGACTC ((.((((....)))).)) are -17.7 kcal/mol and 29.1 °C.
Consider GAATCTGGAAACGGATTC (((((.(....).))))), for which the folding enthalpy in data set [1] is -35.1 kcal/mol. In addition, the Tm in data set [2] came to 44.8 °C.
Turning to GAATGACGAAAGTCGTTC (((.(((....))).))), the folding enthalpy in data set [1] is -34.4 kcal/mol. Moreover, the Tm in data set [2] stood at 54.7 °C.
As to GAATGAGGAAACCCATTC (((((.(....).))))), in data set [1], the folding enthalpy was -20.9 kcal/mol. In addition, the Tm in data set [2] turned out to be 36.1 °C.
For GAATGCACGAAAGTGTTC (((..(((....)))))), the folding enthalpy in data set [1] is -8.75 kcal/mol. The Tm in data set [2] amounted to 23.1 °C.
Take GAATGCCGAAAGGCTTTC (((.(((....))).))): in data set [1], the folding enthalpy is -21.7 kcal/mol. The Tm in data set [2] was found to be 48 °C.
With GAATGCGCGAAAGCGTTC (((..(((....)))))), in data set [1], the folding enthalpy was -8.39 kcal/mol. For the same sequence, the Tm in data set [2] worked out at 26.1 °C.
GAATGCGGAAACGCACTC ((.((((....)))).)): in data set [1], the folding enthalpy is -13.1 kcal/mol. Besides, in data set [2], the Tm is 38.4 °C.
The corresponding values for GAATGGCCGAAAGGCTTC (((..(((....)))))) are -6.89 kcal/mol and 27.6 °C.
Turning to GAATGTGGAAACACGTTC (((.(((....))).))), in data set [1], the folding enthalpy was -32.3 kcal/mol. Further, the Tm in data set [2] was found to be 47.8 °C.
As to GAATGTGGAAACGCATTC (((((.(....).))))), in data set [1], the folding enthalpy was -37.5 kcal/mol. Further, in data set [2], the Tm came to 46 °C.
Taken in the same sequence, the figures for GAATTAGGAAACTAGTTC (((.(((....))).))) were -16.8 kcal/mol and 27.1 °C.
Taken in the same sequence, the figures for GAATTCCGAAAGGATTC (((.(((....)))))) were -20.2 kcal/mol and 38.4 °C.
GAATTCCGAAAGGATTTC (((.(((....))).))): in data set [1], the folding enthalpy was -29.7 kcal/mol. The Tm in data set [2] turned out to be 40.7 °C.
As to GAATTCGAAAGAATTC ((((((....)))))), the folding enthalpy in data set [1] is -44.9 kcal/mol. In addition, in data set [2], the Tm stood at 54.4 °C.
Take GAATTCGGAAACGAACTC ((.((((....)))).)): in data set [1], the folding enthalpy is -17.4 kcal/mol. Also, in data set [2], the Tm came to 33.7 °C.
GAATTGGGAAACCAATTC (((((((....))))))): the folding enthalpy in data set [1] is -45 kcal/mol. Also, the Tm in data set [2] came out at 54 °C.
The corresponding values for GAATTTGGAAACAAATTC (((((((....))))))) are -45.1 kcal/mol and 52 °C.
Turning to GACAAAACGAAAGTTGTC (((..(((....)))))), the folding enthalpy in data set [1] was -24.8 kcal/mol. In addition, the Tm in data set [2] was 39.3 °C.
With GACAAAGGAAACTTTGTC (((((((....))))))), the folding enthalpy in data set [1] was -43.8 kcal/mol. Moreover, the Tm in data set [2] is 53.9 °C.
For GACAACCCGAAAGGGGTC (((..(((....)))))), the folding enthalpy in data set [1] is -12.9 kcal/mol. Also, the Tm in data set [2] worked out at 39.1 °C.
GACAACGAAAGTTGTGTC ((((((....)))..))): the folding enthalpy in data set [1] was -14.7 kcal/mol. Moreover, the Tm in data set [2] was determined as 50.6 °C.
Taken in the same sequence, the figures for GACAACGAAAGTTTCGTC ((((((....)))..))) were -14.1 kcal/mol and 32.8 °C.
Turning to GACAACGGAAACGCTGTC ((((.((....)).)))), the folding enthalpy in data set [1] is -34.7 kcal/mol. Also, the Tm in data set [2] came to 45.6 °C.
With GACAAGCCGAAAGGCGTC (((..(((....)))))), in data set [1], the folding enthalpy is -9.16 kcal/mol. Also, the Tm in data set [2] was 42.3 °C.
As to GACAATCCGAAAGGAGTC (((..(((....)))))), the folding enthalpy in data set [1] was -17.2 kcal/mol. In addition, in data set [2], the Tm turned out to be 32.7 °C.
Regarding GACAATGGAAACATTGCC (.(((((....))))).), the folding enthalpy in data set [1] was -18.6 kcal/mol. Besides, the Tm in data set [2] was 38.2 °C.
With GACAATGGAAACATTGTC (((((((....))))))), in data set [1], the folding enthalpy is -47.7 kcal/mol. In addition, the Tm in data set [2] turned out to be 57 °C.
The corresponding values for GACAATGGAAACGTTGTC (((((.(....).))))) are -34.7 kcal/mol and 46.5 °C.
GACACACGAAAGTGGGTC (((.(((....))).))): the folding enthalpy in data set [1] was -37.8 kcal/mol. In addition, in data set [2], the Tm turned out to be 67.6 °C.
Taken in the same sequence, the figures for GACACACGAAAGTGGTC (((.(((....)))))) were -20.7 kcal/mol and 49.7 °C.
The corresponding values for GACACAGGAAACTATGTC ((((.((....)).)))) are -24.5 kcal/mol and 29.9 °C.
As to GACACAGGAAACTGCGTC (((.(((....))).))), the folding enthalpy in data set [1] was -23.4 kcal/mol. For the same sequence, the Tm in data set [2] came out at 45.3 °C.
In the case of GACACCCGAAAGGGAGTC (((.(((....))).))), the folding enthalpy in data set [1] is -29.6 kcal/mol. Besides, in data set [2], the Tm turned out to be 57.5 °C.
GACACCGAAAGGTCAGTC ((((((....)))..))): the folding enthalpy in data set [1] was -12.5 kcal/mol. In addition, the Tm in data set [2] was found to be 35.9 °C.
Taken in the same sequence, the figures for GACACCGAAAGGTGGGTC ((((((....)))..))) were -11.2 kcal/mol and 65.5 °C.
With GACACCGAAAGGTTTGTC ((((((....)))..))), in data set [1], the folding enthalpy is -15.1 kcal/mol. For the same sequence, the Tm in data set [2] worked out at 38.3 °C.
GACACCGCGAAAGCGGTC (((..(((....)))))): in data set [1], the folding enthalpy is -6.65 kcal/mol. Moreover, the Tm in data set [2] came out at 35.4 °C.
Taken in the same sequence, the figures for GACACCGGAAACGACGTC (((..((....))..))) were -21.9 kcal/mol and 29.4 °C.
GACACGACGAAAGTCGTC (((..(((....)))))): in data set [1], the folding enthalpy is -6.1 kcal/mol. In addition, the Tm in data set [2] worked out at 34.4 °C.
For GACACGGCGAAAGCCGTC (((..(((....)))))), the folding enthalpy in data set [1] is -6.25 kcal/mol. The Tm in data set [2] stood at 32.9 °C.
GACACGGGAAACCGTACC (..((((....))))..): the folding enthalpy in data set [1] is -8.11 kcal/mol. Moreover, in data set [2], the Tm was 27.9 °C.
The corresponding values for GACACGGGAAACCGTATC ((.((((....)))).)) are -14.5 kcal/mol and 35.2 °C.
For the sequence GACAGAGGAAACTCCGTC (((.(((....))).))), the folding enthalpy in data set [1] is -18.3 kcal/mol. In addition, in data set [2], the Tm was found to be 35 °C.
Take GACAGCGAAAGCTAGGTC ((((((....)))..))): in data set [1], the folding enthalpy is -18.4 kcal/mol. The Tm in data set [2] worked out at 39.4 °C.
Consider GACAGCGAAAGCTCCGTC ((((((....)))..))), for which the folding enthalpy in data set [1] was -9.29 kcal/mol. In data set [2], the Tm is 34.4 °C.
In the case of GACAGCGAAAGCTGGTC ((((((....))).))), in data set [1], the folding enthalpy was -11.8 kcal/mol. Besides, the Tm in data set [2] is 55 °C.
With GACAGCGGAAACACTGTC (((((.(....).))))), in data set [1], the folding enthalpy is -33.4 kcal/mol. For the same sequence, in data set [2], the Tm was found to be 46.6 °C.
As for GACAGCGGAAACGCCGTC (((.(((....))).))), the folding enthalpy in data set [1] is -18.6 kcal/mol. In data set [2], the Tm came out at 50.6 °C.
As to GACAGCGGAAACGTTGTC ((((.((....)).)))), the folding enthalpy in data set [1] was -37.2 kcal/mol. Also, the Tm in data set [2] turned out to be 51.9 °C.
For GACAGGCGAAAGCCGTC (((.(((....)))))), the folding enthalpy in data set [1] is -11.3 kcal/mol. Further, the Tm in data set [2] was 64.9 °C.
On to GACAGGGAAACCTGTC ((((((....)))))), for which the folding enthalpy in data set [1] is -37.8 kcal/mol. In addition, the Tm in data set [2] amounted to 58.9 °C.
For GACAGGGGAAACCCTGCC (.(((((....))))).), the folding enthalpy in data set [1] was -13.8 kcal/mol. In addition, the Tm in data set [2] turned out to be 46.4 °C.
Turning to GACAGTGAAAACTGTC ((((((....)))))), in data set [1], the folding enthalpy is -28.6 kcal/mol. For the same sequence, the Tm in data set [2] was determined as 56.4 °C.
Consider GACATACGAAAGTAAGTC (((.(((....))).))), for which the folding enthalpy in data set [1] was -29.7 kcal/mol. For the same sequence, the Tm in data set [2] came to 42.7 °C.
The corresponding values for GACATAGCGAAAGCTGTC (((..(((....)))))) are -20.5 kcal/mol and 47.1 °C.
Regarding GACATAGGAAACTATGTC (((((((....))))))), the folding enthalpy in data set [1] was -35.6 kcal/mol. Also, the Tm in data set [2] worked out at 53.5 °C.
Consider GACATAGGAAACTGTGTC ((((.((....)).)))), for which, in data set [1], the folding enthalpy was -40.5 kcal/mol. For the same sequence, the Tm in data set [2] was 44.4 °C.
Taken in the same sequence, the figures for GACATCCGAAAGGACGTC (((.(((....))).))) were -37 kcal/mol and 49 °C.
Turning to GACATCGGAAACGGTGTC ((((.((....)).)))), the folding enthalpy in data set [1] was -47 kcal/mol. Further, the Tm in data set [2] is 52.2 °C.
Regarding GACATGGAAACATGTC ((((((....)))))), in data set [1], the folding enthalpy was -38.2 kcal/mol. For the same sequence, the Tm in data set [2] amounted to 56 °C.
GACATTGGAAACAACGTC (((.(((....))).))): the folding enthalpy in data set [1] is -23.2 kcal/mol. Further, the Tm in data set [2] came to 34 °C.

(Values after the array DNA melting data of Ke et al. (doi:10.1101/2024.01.08.574731).)
